Target: Glutamate NMDA receptor
Experiment: Affinity against 3[H]TCP binding to N-methyl-D-aspartate glutamate receptor in rat brain membranes
Format: cell membranes
Details: not given

SMILES | Ki
Clc1cccc2[n+]1C1CC(c3ccoc3)(c3ccoc3)C2c2ccccc21 (racemic) | 633 nM
Oc1cccc2c1C1c3cccc[n+]3C2CC1(c1ccccc1)c1ccccc1 (racemic) | 12 nM
CCCCCCCCOc1cccc2c1C1c3cccc[n+]3C2CC1(c1ccoc1)c1ccoc1 (racemic) | 3380 nM
O=C(O)c1ccc2c(c1)C1c3cccc[n+]3C2CC1(c1ccoc1)c1ccoc1 (racemic) | > 10000 nM
Oc1ccc2c(c1)C1c3cccc[n+]3C2CC1(c1ccoc1)c1ccoc1 (racemic) | 2.1 nM
N#CC12CC(c3ccoc3)(c3ccoc3)C(c3ccccc31)c1cccc[n+]12 (racemic) | 10 nM
COc1ccc[n+]2c1C1c3ccccc3C2CC1(c1ccoc1)c1ccoc1 (racemic) | 19 nM
Oc1ccc2[n+](c1)C1CC(c3ccoc3)(c3ccoc3)C2c2ccccc21 (racemic) | 1530 nM
COc1cccc2c1C1c3cccc[n+]3C2CC1(c1ccoc1)c1ccoc1 (racemic) | 6 nM
Oc1ccc[n+]2c1C1c3ccccc3C2CC1(c1ccoc1)c1ccoc1 (racemic) | 294 nM
Oc1cc(O)c2c(c1)C1CC(c3ccoc3)(c3ccoc3)C2c2cccc[n+]21 (racemic) | 125 nM
Fc1ccc2c(c1)C1c3cccc[n+]3C2CC1(c1ccoc1)c1ccoc1 (racemic) | 3.6 nM
COc1c(Cl)ccc2c1C1c3cccc[n+]3C2CC1(c1ccoc1)c1ccoc1 (racemic) | 64 nM
O=S(=O)([O-])c1cccc2c1C1c3cccc[n+]3C2CC1(c1ccoc1)c1ccoc1 (racemic) | > 10000 nM
Oc1c(Cl)ccc2c1C1c3cccc[n+]3C2CC1(c1ccoc1)c1ccoc1 (racemic) | 24 nM
CC12CC(c3ccoc3)(c3ccoc3)C(c3ccccc31)c1cccc[n+]12 (racemic) | 1.2 nM
Oc1cccc2c1C1c3cccc[n+]3C2CC1(c1ccoc1)c1ccoc1 (racemic) | 1.8 nM
Brc1ccc(Br)c2c1C1CC(c3ccoc3)(c3ccoc3)C2c2cccc[n+]21 (racemic) | 345 nM
COC(=O)C12CC(c3ccoc3)(c3ccoc3)C(c3ccccc31)c1cccc[n+]12 (racemic) | 39 nM
Oc1cccc2[n+]1C1CC(c3ccoc3)(c3ccoc3)C2c2ccccc21 (racemic) | 3780 nM
c1ccc2c(c1)C1CC(c3ccoc3)(c3ccoc3)C2c2cccc[n+]21 (racemic) | 2 nM
OCc1cccc2c1C1c3cccc[n+]3C2CC1(c1ccoc1)c1ccoc1 (racemic) | 159 nM
COc1cc(OC)c2c(c1)C1CC(c3ccoc3)(c3ccoc3)C2c2cccc[n+]21 (racemic) | 3790 nM
Oc1ccc2c(c1)C1CC(c3ccoc3)(c3ccoc3)C2c2cccc[n+]21 (racemic) | 29 nM
c1ccc2c(c1)C1CC(c3ccoc3)(c3ccoc3)C2c2c3ccccc3cc[n+]21 (racemic) | 19 nM

Test system: not listed separately
Experiment: Ratio (closed/open) was determined
Format: functional
Details: not given
In short: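 Oocytes injected with forebrain-derived RNA and held 48–72 h at 18–22 °C, then superfused. Open block: current 300 s after NMDA plus inhibitor, normalised to initial NMDA current, expressed as % of NMDA-alone controls, one application per cell. Closed block: 30 min inhibitor with 10 µM 7-chlorokynurenate, 1–2 min wash, then 100 µM NMDA, with 100 µM kainate as internal control. Ratio = closed/open IC50.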

SMILES | Ratio
Oc1ccc2c(c1)C1c3cccc[n+]3C2CC1(c1ccoc1)c1ccoc1 (racemic) | 142
Oc1ccc[n+]2c1C1c3ccccc3C2CC1(c1ccoc1)c1ccoc1 (racemic) | 44.6
c1ccc(C2(c3ccccc3)CC3c4ccccc4C2c2cccc[n+]23)cc1 (racemic) | 564
Oc1cccc2c1C1c3cccc[n+]3C2CC1(c1ccoc1)c1ccoc1 (racemic) | 422
C[C@]12N[C@H](Cc3ccccc31)c1ccccc12 [DIZOCILPINE] | 1.6
CCOC1(OCC)C2c3ccccc3C([n+]3ccccc32)C1(C)C (racemic) | 527
c1ccc(C2(N3CCCCC3)CCCCC2)cc1 [PHENCYCLIDINE] | 1.7

Test system: not listed separately
Experiment: Inhibitory activity against NMDA closed channel block
Format: functional
Details: not given
In short: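 Oocytes (stage V-VI, defolliculated with 0.2% collagenase) were held 48-72 h at 18-22 °C in ND96 and superfused at ~4 mL/min. Controls were two 100 µM NMDA pulses 15 min apart. Cells then sat 30 min in 10 µM 7-chlorokynurenate plus inhibitor, were washed 1-2 min and retested with 100 µM NMDA. 100 µM kainate served as internal control. One application per cell.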

SMILES | IC50
Oc1ccc2c(c1)C1c3cccc[n+]3C2CC1(c1ccoc1)c1ccoc1 (racemic) | 1030 nM
Oc1ccc[n+]2c1C1c3ccccc3C2CC1(c1ccoc1)c1ccoc1 (racemic) | 24800 nM
c1ccc(C2(c3ccccc3)CC3c4ccccc4C2c2cccc[n+]23)cc1 (racemic) | 18100 nM
Oc1cccc2c1C1c3cccc[n+]3C2CC1(c1ccoc1)c1ccoc1 (racemic) | 3860 nM
C[C@]12N[C@H](Cc3ccccc31)c1ccccc12 [DIZOCILPINE] | 40 nM
CCOC1(OCC)C2c3ccccc3C([n+]3ccccc32)C1(C)C (racemic) | 14200 nM
c1ccc(C2(N3CCCCC3)CCCCC2)cc1 [PHENCYCLIDINE] | 450 nM

Test system: not listed separately
Experiment: logD value was determined
Format: physicochemical
Details: octanol/water

SMILES | logD
Oc1cccc2c1C1c3cccc[n+]3C2CC1(c1ccccc1)c1ccccc1 (racemic) | 1.75
O=C(O)c1ccc2c(c1)C1c3cccc[n+]3C2CC1(c1ccoc1)c1ccoc1 (racemic) | 1.76
Oc1ccc2c(c1)C1c3cccc[n+]3C2CC1(c1ccoc1)c1ccoc1 (racemic) | 0.32
COc1cccc2c1C1c3cccc[n+]3C2CC1(c1ccoc1)c1ccoc1 (racemic) | -3.66
Oc1ccc[n+]2c1C1c3ccccc3C2CC1(c1ccoc1)c1ccoc1 (racemic) | 1.66
Fc1ccc2c(c1)C1c3cccc[n+]3C2CC1(c1ccoc1)c1ccoc1 (racemic) | 0.75
Oc1c(Cl)ccc2c1C1c3cccc[n+]3C2CC1(c1ccoc1)c1ccoc1 (racemic) | -0.99
c1ccc(C2(c3ccccc3)CC3c4ccccc4C2c2cccc[n+]23)cc1 (racemic) | -2.54
Oc1cccc2c1C1c3cccc[n+]3C2CC1(c1ccoc1)c1ccoc1 (racemic) | -0.81

Test system: not listed separately
Experiment: pKa value was determined
Format: physicochemical
Details: not given

SMILES | pKa
Oc1ccc2c(c1)C1c3cccc[n+]3C2CC1(c1ccoc1)c1ccoc1 (racemic) | 8.8
Oc1ccc[n+]2c1C1c3ccccc3C2CC1(c1ccoc1)c1ccoc1 (racemic) | 4.88
c1ccc(C2(c3ccccc3)CC3c4ccccc4C2c2cccc[n+]23)cc1 (racemic) | 11.7
Oc1cccc2c1C1c3cccc[n+]3C2CC1(c1ccoc1)c1ccoc1 (racemic) | 8.6
C[C@]12N[C@H](Cc3ccccc31)c1ccccc12 [DIZOCILPINE] | 5.81
CCOC1(OCC)C2c3ccccc3C([n+]3ccccc32)C1(C)C (racemic) | 12.2
c1ccc(C2(N3CCCCC3)CCCCC2)cc1 [PHENCYCLIDINE] | 9.97

Test system: not listed separately
Experiment: Inhibitory activity against NMDA open channel block
Format: functional
Details: not given
In short: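 Superfused oocytes got a single inhibitor application per cell during NMDA response. Current at 300 s was normalized to the initial NMDA current. Inhibition = (mean control (NMDA alone) − test)/control × 100%.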

SMILES | IC50
Oc1ccc2c(c1)C1c3cccc[n+]3C2CC1(c1ccoc1)c1ccoc1 (racemic) | 7.3 nM
Oc1ccc[n+]2c1C1c3ccccc3C2CC1(c1ccoc1)c1ccoc1 (racemic) | 557 nM
c1ccc(C2(c3ccccc3)CC3c4ccccc4C2c2cccc[n+]23)cc1 (racemic) | 32 nM
Oc1cccc2c1C1c3cccc[n+]3C2CC1(c1ccoc1)c1ccoc1 (racemic) | 9.13 nM
C[C@]12N[C@H](Cc3ccccc31)c1ccccc12 [DIZOCILPINE] | 23 nM
CCOC1(OCC)C2c3ccccc3C([n+]3ccccc32)C1(C)C (racemic) | 27 nM
c1ccc(C2(N3CCCCC3)CCCCC2)cc1 [PHENCYCLIDINE] | 270 nM
